Reference: PMC7540414 (The Prostate, 2020)

Key:
patient 1 tumor CR cells = assay: Drug sensitivity assay; format: cell-based, Human; conditions: for Sensitivity of tumor-derived CR cells compared with benign CR cells: patient 1, IC50 comparison, 72 hour, P < .05 where significant
Method in brief: (§1)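 Tumor CR cells came from radical prostatectomy tissue (>70% tumor) by protease dissociation and the conditional reprogramming method, alongside matched benign CR cells. 3000 cells per well were seeded in conditioned medium, in triplicate. After 24 h, medium containing test compound was added. […] Values are mean ± SD of three separate experiments in triplicate.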

patient 2 tumor CR cells = assay: Drug sensitivity assay; format: cell-based, Human; conditions: for Sensitivity of tumor-derived CR cells compared with normal CR cells: patient 2, IC50 comparison, 72 hour, P < .01 where significant
Method in brief: as §1

metastatic CRPC [1] = conditions: phase I trials; cited from earlier work
tumor CR cells = format: cell-based, Human; conditions: shared by patients 1 and 2; FDR 0.05; FC 1.5
Method in brief: (§2)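 Tumor and normal CR cells from each patient were grown in conditioned medium and given test compound (28 nM for patient 1, 6.5 nM for patient 2) or DMSO, then profiled by RNA-seq. Treated-vs-DMSO DEGs were called at FDR < 0.05 and FC 1.5. Induced and inhibited gene sets were compared across both patients' cells by Venn diagram (Venny).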

normal CR cells = format: cell-based, Human; conditions: shared by patients 1 and 2; FDR 0.05; FC 1.5
Method in brief: as §2

metastatic CRPC [2] = conditions: phase II trial, CFZ in combination with other drugs; cited from earlier work

SMILES	Sensitivity of tumor-derived CR cells compared with benign CR cells (patient 1 tumor CR cells)	Sensitivity of tumor-derived CR cells compared with normal CR cells (patient 2 tumor CR cells)	also measured
CC(C)C[C@H](NC(=O)[C@H](Cc1ccccc1)NC(=O)c1cnccn1)B(O)O [BTZ, bortezomib]	more sensitive	significant responses	patients showing stable PSA (metastatic CRPC [1]): 25%; patients with more than 50% decline in PSA (metastatic CRPC [1]): 4%
CC(C)C[C@H](NC(=O)[C@H](CCc1ccccc1)NC(=O)CN1CCOCC1)C(=O)N[C@@H](Cc1ccccc1)C(=O)N[C@@H](CC(C)C)C(=O)[C@@]1(C)CO1 [CFZ, carfilzomib]	more sensitive	significant responses	IC50 (patient 1 tumor CR cells; Homo sapiens, 72 h): 0.028 µM; IC50 (patient 2 tumor CR cells; Homo sapiens, 72 h): 0.0065 µM; common genes exclusively induced in the tumor CR cells (tumor CR cells): 23; genes inhibited that were shared in the tumor CR cells (tumor CR cells): 45; shared genes inhibited in the normal CR cells (normal CR cells): 56; patients with a decline in PSA (metastatic CRPC [2]): 3.5%
N[C@@H](CCC(=O)N[C@@H](CS)C(=O)NCC(=O)O)C(=O)O [GSH, glutathione]	No significant differential responses	No significant differential responses	
S=C=NCCc1ccccc1 [PTC, phenethyl isothiocyanate]		no differences in sensitivity	
Nc1nccc(-c2c(-c3ccc(F)cc3)ncn2C2CCNCC2)n1 [SB220025]	No significant differential responses	No significant differential responses	
C[S+]([O-])CCCCN=C=S (stereo not shown) [SFN, sulforaphane]	more sensitive	no differences in sensitivity	
